This is an account of results in paper PMC7076145 (Journal of Advanced Research, 2020).

Converted amounts (≈) assume the structure as drawn.

The test system of one experiment is T-cell proliferation. The experiment is described as follows: T-cells proliferation assay. The class given is cell-based, human. The settings on record: for IC50: Homo sapiens, T-cell, 48 h, read-out: IC50 against T-cell proliferation. In a few lines: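 PBMCs came from heparinized healthy human blood. Blood was diluted 1:1 with RPMI-1640, layered on LSM and spun at 400 g for 20 min at 25 °C. The buffy layer was washed at 4 °C and resuspended in RPMI with 5% FBS. Cells were activated with PHA-L, given test compound at several concentrations in triplicate, and incubated 2 days at 37 °C, 5% CO2. Alamar Blue (one-tenth volume) was added for 4 h; absorbance read at 570 and 600 nm.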

Experiment [1] relates to cytokine (TNF-α) production in human leukemia cell line (THP-1). The experiment is described as follows: Cytokine. The experiment is classed as cell-based. As to conditions: THP-1 cells, LPS 50 ng/mL, 240 min; for inhibition of cytokine (TNF-α) production: test concentration not given. In a few lines:
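THP-1 cells grown in RPMI-1640 with 50 µM mercaptoethanol, 1 mM sodium pyruvate, 10% FBS, 5.5 mM glucose, 2 mM L-glutamine and 10 mM HEPES, then plated at 70% confluency. Cells differentiated to macrophage-like cells with PMA 20 ng/mL for 24 h (37 °C, 5% CO2). E. coli LPS B added with test compound for 240 min. Supernatant TNF-α measured by human DuoSet ELISA.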

[2] abbreviates: human T-lymphocytes, phytohemagglutinin-L 7.5 μg/mL, 2 days.

Take “17β-Hydroxy-1-methyl-3-oxo-5α-androst-1-en [Compound 8]”: the “IC50 against T-cell proliferation” value with T-cell proliferation (setting [2]) worked out at 21.1 ± 0.04 µg/mL. Also, the “inhibition of cytokine (TNF-α) production” value (shortened to “inhibition of cytokine”) in experiment [1] is given as 69.7 ± 1.4%. For `CC(=O)O[C@H]1CC[C@H]2[C@@H]3CC[C@H]4CC(=O)C=C(C)[C@]4(C)[C@H]3CC[C@]12C` [Compound 1, Metenolone acetate, reference compound], the “activity against T-cell proliferation (in words)” value in the experiment on T-cell proliferation (setting [2]) was “inactive”. In addition, the “inhibition of cytokine” value in experiment [1] was 62.5 ± 4.4%. In the case of `CC(=O)OC1CC[C@H]2[C@@H]3C[C@H](O)[C@H]4CC(=O)C=C(C)[C@]4(C)[C@H]3CC[C@]12C` (stereo partly drawn) [Compound 2, 6α-Hydroxy-1-methyl-3-oxo-5α-androst-1-en-17-yl acetate], in the experiment with T-cell proliferation, the IC50 is 68.9 ± 0.02 µg/mL. In experiment [1], the “inhibition of cytokine” value was 73.4 ± 0.6%.

For `CC(=O)OC1CC[C@H]2[C@@H]3[C@@H](O)C[C@H]4CC(=O)C=C(C)[C@]4(C)[C@H]3CC[C@]12C` (stereo partly drawn) [Compound 4, 7β-Hydroxy-1-methyl-3-oxo-5α-androst-1-en-17-yl acetate], the “activity against T-cell proliferation (in words)” value in the experiment with T-cell proliferation (setting [2]) is “inactive”. In addition, in experiment [1], the “inhibition of cytokine” value is 33.5 ± 6.6%.

Take `CC(=O)OC1C[C@@H](O)[C@H]2[C@@H]3CC[C@H]4CC(=O)C=C(C)[C@]4(C)[C@H]3CC[C@]12C` (stereo partly drawn) [Compound 6, 15β-Hydroxy-1-methyl-3-oxo-5α-androst-1-en-17-yl acetate]: the “activity against T-cell proliferation (in words)” value in the experiment with T-cell proliferation (setting [2]) is “inactive”. Besides, in experiment [1], the “inhibition of cytokine” value turned out to be 37.8 ± 1.1%. For `CC1=CC(=O)C=C2CC[C@@H]3[C@H](CC[C@]4(C)[C@@H](O)CC[C@@H]34)[C@@]12C` [Compound 7, 17β-Hydroxy-1-methyl-3-oxoandrosta-1,4-dien], in the experiment with T-cell proliferation (setting [2]), the “activity against T-cell proliferation (in words)” value was “inactive”. Besides, the “inhibition of cytokine” value in experiment [1] turned out to be 46.6 ± 5.2%. In the case of `CC1=CC(=O)C[C@H]2CC[C@H]3[C@@H]4CC[C@H](O)[C@@]4(C)CC[C@@H]3[C@@]12C` [Compound 9, 17β-Hydroxy-1-methyl-3-oxo-5β-androst-1-en], the “activity against cytokine (TNF-α) production (in words)” value in experiment [1] is “inactive”. For the compound `CC1=CC(=O)C[C@H]2CC[C@@H]3[C@H](CC[C@]4(C)C(=O)CC[C@@H]34)[C@@]12C` [Compound 10, 1-Methyl-5β-androst-1-en-3,17-dione], in experiment [1], the “inhibition of cytokine” value worked out at 73.2 ± 0.3%. On the same count and under the same terms, under `CC1=CC(=O)C=C2CC[C@@H]3[C@H](C[C@@H](O)[C@]4(C)[C@@H](O)CC[C@@H]34)[C@@]12C` [Compound 11, 12β,17β-Dihydroxy-1-methyl-3-oxoandrosta-1,4-dien] stands 60.1 ± 3.3%. Regarding `C[C@H]1CC(=O)C[C@@H]2CC[C@H]3[C@@H]4CC[C@H](O)[C@@]4(C)CC[C@@H]3[C@]21C` [Compound 13, 17β-Hydroxy-1α-methyl-5α-androstan-3-one], the “activity against cytokine (TNF-α) production (in words)” value in experiment [1] was “inactive”.

On to `CC1=CC(=O)C[C@@H]2C[C@H](O)[C@H]3[C@@H]4[C@H](O)C[C@H](O)[C@@]4(C)CC[C@@H]3[C@@]12C` [Compound 14, 7β,15β,17β-trihydroxy-1-methyl-3-oxo-5α-androst-1-en], for which the “inhibition of cytokine” value in experiment [1] is given as 52.9 ± 2.4%.

`C[C@]12C=CC(=O)C=C1CC[C@@H]1[C@@H]2[C@@H](O)C[C@@]2(C)[C@H]1CC[C@]2(O)C(=O)CO` [prednisolone, reference compound]: the IC50 in the experiment on T-cell proliferation was 3.51 ± 0.03 µg/mL (≈ 9.74 µM).
